Among the data in ChEMBL document CHEMBL4622955, “Phenyltriazole-functionalized sulfamate inhibitors targeting tyrosyl- or isoleucyl-tRNA synthetase” (Bioorg Med Chem, 2020) are Ki, Activity and inhibition values, retold here.

One experiment addresses Isoleucine--tRNA ligase (Escherichia coli K-12, UniProt P00956). Nature of the experiment: Inhibition of Escherichia coli BL21(DE3) ileRS overexpressed in Escherichia coli Rosetta2(DE3) assessed as reduction in tRNA aminoacylation preincubated with enzyme and substrate for 10 mins prior to ATP addition using 14C-labeled isoleucine and tRNA as substrate by liquid scintillation counting method. Particulars: read-out: Ki(app). A digest of the protocol:
(§1)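 Radiolabeled aminoacylation with 10 nM IleRS, 25 μM 14C-isoleucine, 500 μM ATP and total E. coli tRNA at 2 mg/mL final. Activity normalized to enzyme without inhibitor. Triplicate measurements.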

For another experiment, the system named is Candida albicans. In words: Antimicrobial activity against Candida albicans at 64 uM by resazurin dye based assay. Type of experiment: functional, organism-based. On the technique in general: Alamar Blue is a resazurin reagent that responds to reducing activity.
Experiment [1] relates to Mycobacterium tuberculosis. In words: Antimicrobial activity against Mycobacterium tuberculosis at 64 uM by resazurin dye based assay. It counts as functional, organism-based. A digest of the protocol:
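Non-pathogenic Mycobacterium tuberculosis strain, part of a broader antimicrobial panel; compounds tested up to a maximum concentration of 64 μM.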

A further experiment concerns Staphylococcus aureus. Nature of the experiment: Antimicrobial activity against Staphylococcus aureus at 64 uM by resazurin dye based assay. It counts as functional, organism-based.
The test system of the next experiment is Escherichia coli. Nature of the experiment: Antimicrobial activity against Escherichia coli at 64 uM by resazurin dye based assay. Type of experiment: functional, organism-based.
In experiment [2] the target is Isoleucine--tRNA ligase (Escherichia coli K-12) (UniProt P00956). Nature of the experiment: Inhibition of Escherichia coli BL21(DE3) ileRS overexpressed in Escherichia coli Rosetta2(DE3) assessed as reduction in tRNA aminoacylation at 1 uM preincubated with enzyme and substrate for 10 mins prior to ATP addition using 14C-labeled isoleucine and tRNA as substrate by liquid scintillation counting method. A digest of the protocol: as §1
Isoleucine--tRNA ligase (Escherichia coli K-12), sequence (P00956 whole entry): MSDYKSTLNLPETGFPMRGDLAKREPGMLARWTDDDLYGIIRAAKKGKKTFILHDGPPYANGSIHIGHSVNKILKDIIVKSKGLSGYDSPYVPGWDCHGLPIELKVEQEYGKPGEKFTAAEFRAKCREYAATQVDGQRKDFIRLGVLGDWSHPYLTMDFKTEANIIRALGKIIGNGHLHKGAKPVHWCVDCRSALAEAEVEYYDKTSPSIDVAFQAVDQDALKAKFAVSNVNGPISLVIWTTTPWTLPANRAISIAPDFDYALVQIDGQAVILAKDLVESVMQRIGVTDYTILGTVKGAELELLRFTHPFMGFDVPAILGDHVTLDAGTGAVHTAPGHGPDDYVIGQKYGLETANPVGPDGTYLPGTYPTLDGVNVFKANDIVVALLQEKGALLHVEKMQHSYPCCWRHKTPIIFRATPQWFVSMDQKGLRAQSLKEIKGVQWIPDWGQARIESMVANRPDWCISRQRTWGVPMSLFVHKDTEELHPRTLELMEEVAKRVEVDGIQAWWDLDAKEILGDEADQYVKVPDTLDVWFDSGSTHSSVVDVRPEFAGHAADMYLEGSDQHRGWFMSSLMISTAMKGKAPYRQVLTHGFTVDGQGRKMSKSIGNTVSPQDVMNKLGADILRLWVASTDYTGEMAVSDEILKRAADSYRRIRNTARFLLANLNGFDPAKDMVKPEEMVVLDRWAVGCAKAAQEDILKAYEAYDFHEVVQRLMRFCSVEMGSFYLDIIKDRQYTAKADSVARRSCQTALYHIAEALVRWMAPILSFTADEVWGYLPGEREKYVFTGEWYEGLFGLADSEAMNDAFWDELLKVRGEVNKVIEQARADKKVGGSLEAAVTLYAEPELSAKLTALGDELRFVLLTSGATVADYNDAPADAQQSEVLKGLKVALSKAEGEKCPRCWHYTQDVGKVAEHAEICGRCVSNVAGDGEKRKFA

For experiment [3] the target is unchanged. In words: Inhibition of Escherichia coli BL21(DE3) ileRS overexpressed in Escherichia coli Rosetta2(DE3) assessed as reduction in tRNA aminoacylation at 0.5 uM preincubated with enzyme and substrate for 10 mins prior to ATP addition using 14C-labeled isoleucine and tRNA as substrate by liquid scintillation counting method. A digest of the protocol:
as §1

For experiment [4], the target named is T1, Tyrosine--tRNA ligase (Escherichia coli (strain K12)) (UniProt P0AGJ9).
T1 sequence (whole entry): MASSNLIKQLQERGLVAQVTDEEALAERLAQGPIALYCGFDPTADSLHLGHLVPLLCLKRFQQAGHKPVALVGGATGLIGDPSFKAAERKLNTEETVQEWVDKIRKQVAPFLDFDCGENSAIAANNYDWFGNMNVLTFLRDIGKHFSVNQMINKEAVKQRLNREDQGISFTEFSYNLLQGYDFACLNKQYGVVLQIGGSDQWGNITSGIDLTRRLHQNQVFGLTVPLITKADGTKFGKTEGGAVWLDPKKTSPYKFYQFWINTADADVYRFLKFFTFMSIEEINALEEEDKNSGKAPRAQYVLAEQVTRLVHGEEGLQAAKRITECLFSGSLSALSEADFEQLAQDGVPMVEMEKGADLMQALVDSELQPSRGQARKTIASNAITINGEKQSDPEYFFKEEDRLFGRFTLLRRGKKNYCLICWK
Nature of the experiment: Inhibition of Escherichia coli BL21(DE3) TyrRS overexpressed in Escherichia coli Rosetta2(DE3) assessed as reduction in tRNA aminoacylation at 5 uM preincubated with enzyme and substrate for 10 mins prior to ATP addition using 14C-labeled tyrosine and tRNA as substrate by liquid scintillation counting method. A digest of the protocol: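 TyrRS counterpart of the radiolabeled aminoacylation assay, with test compounds at 5 μM.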

Active and inactive are the calls of the source. The rule behind the calls is not given here.

Isoleucine--tRNA ligase, sequence (P00956 whole entry): as the sequence (P00956 whole entry) above

Turning to `CC[C@H](C)[C@H](N)C(=O)NS(=O)(=O)OC[C@H]1OC[C@@H](CCCn2cc(-c3ccccc3)nn2)[C@H](O)[C@@H]1O`, the Ki on Isoleucine--tRNA ligase was determined as 88 nM. Further, the outcome (in the experiment on Candida albicans; in experiment [1]; in the experiment on Staphylococcus aureus; in the experiment with Escherichia coli) was inactive. The inhibition result in experiment [2] and in experiment [3] was “Active” throughout.
With `CC[C@H](C)[C@H](N)C(=O)NS(=O)(=O)OC[C@H]1OC[C@@H](CCn2nnc(-c3ccccc3)n2)[C@H](O)[C@@H]1O`, the outcome (with Candida albicans; in experiment [1]; in the experiment on Staphylococcus aureus; in the experiment on Escherichia coli) was inactive. Also, the inhibition result in experiment [2] is “Active”.
For the compound `N[C@@H](Cc1ccc(O)cc1)C(=O)NS(=O)(=O)OC[C@H]1OC[C@@H](CCn2cc(-c3ccccc3)nn2)[C@H](O)[C@@H]1O`, the outcome (with Candida albicans; in experiment [1]; with Staphylococcus aureus; with Escherichia coli) was inactive. The inhibition result in experiment [4] is “inactive”.
`N[C@@H](Cc1ccc(O)cc1)C(=O)NS(=O)(=O)OC[C@H]1OC[C@@H](CCn2nnc(-c3ccccc3)n2)[C@H](O)[C@@H]1O`: the outcome (in the experiment with Candida albicans; in experiment [1]; in the experiment on Staphylococcus aureus; in the experiment with Escherichia coli) was inactive. For the same compound, the inhibition result in experiment [4] is “inactive”.
As for `N[C@@H](Cc1ccc(O)cc1)C(=O)NS(=O)(=O)OC[C@H]1OC[C@@H](OCCn2cc(-c3ccccc3)nn2)[C@H](O)[C@@H]1O`, the outcome (in the experiment on Candida albicans; in experiment [1]; with Staphylococcus aureus; with Escherichia coli) was inactive. Moreover, the inhibition entry in experiment [4] is “inactive”.
`CC[C@H](C)[C@H](N)C(=O)NS(=O)(=O)OC[C@H]1OC[C@@H](OCCn2cc(-c3ccccc3)nn2)[C@H](O)[C@@H]1O`: the Ki at Isoleucine--tRNA ligase was found to be 114 nM. The outcome (with Candida albicans; in experiment [1]; in the experiment on Staphylococcus aureus; with Escherichia coli) was inactive. Also, the inhibition result in experiment [2] and in experiment [3] was “Active” in each case.
For `CC[C@H](C)[C@H](N)C(=O)NS(=O)(=O)OC[C@H]1OC[C@@H](CCn2cc(-c3ccccc3)nn2)[C@H](O)[C@@H]1O`, the result (in the experiment on Candida albicans; in experiment [1]; in the experiment on Staphylococcus aureus; with Escherichia coli) was inactive. Further, the inhibition result in experiment [2] is “Active”.
